From ChEMBL document CHEMBL1255482, “Novel mechanism of glycopeptide resistance in the A40926 producer Nonomuraea sp. ATCC 39727” (2010)
≈ marks a conversion by molar mass, not a printed value. Calls of active or inactive are those of the source. The calls are words filed in the database; no cut-off is given here.

What was measured:
Assay type in all cases: functional
Nonomuraea [1] = assay: Antimicrobial activity against Nonomuraea sp. ATCC 39727 selected after 12 ug/ml of compound exposure
Method in brief: (§1)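 Exponential-phase mycelium (about 48 h, 28°C, shaken, in SM) was exposed to the inducing glycopeptide for 24 h. It was then harvested, suspended in 0.9% NaCl and sonicated. Up to 10⁷ CFU were spread on SM agar with a glycopeptide concentration series and incubated 15 days at 28°C. MIC was taken from the population analysis profile as the concentration inhibiting 99.99% of colonies. Values are the mean of three independent experiments.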

Nonomuraea [2] = assay: Antimicrobial activity against vanY-deficient Nonomuraea sp. ATCC 39727
Method in brief: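 The ΔvanY mutant replaces the vanY coding sequence with the aac(3)IV cassette. Its sonicated exponential-phase mycelium (SM, 28°C, about 48 h) was plated, up to 10⁷ CFU, on SM agar carrying graded glycopeptide concentrations and incubated 15 days at 28°C. MIC is the concentration inhibiting 99.99% of the population, read from the population analysis profile.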

[3] = test system: Actinoplanes teichomyceticus; assay: Antimicrobial activity against Actinoplanes teichomyceticus
Nonomuraea [4] = assay: Antimicrobial activity against Nonomuraea sp. ATCC 39727
Method in brief: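 MIC taken from population analysis profiles. Sonicated mycelium from exponential-phase SM cultures (about 48 h, 28°C, shaken) was suspended in 0.9% NaCl. Up to 10⁷ CFU were spread per SM agar plate containing a range of glycopeptide concentrations and incubated 15 days at 28°C. Colonies were counted for the surviving fraction. MIC is the concentration inhibiting 99.99% of the population; mean of three independent experiments.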

Streptomyces coelicolor = assay: Antimicrobial activity against Streptomyces coelicolor
Streptomyces venezuelae = assay: Antimicrobial activity against Streptomyces venezuelae ATCC 10595 harboring vanY gene
Method in brief: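 Population analysis profile: 10⁷ spores of each strain were plated on MYM agar containing graded antibiotic levels and incubated 3 days. Surviving colonies were counted, and MIC was taken as the concentration inhibiting growth of 99.99% of the population.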

Nonomuraea [5] = assay: Antimicrobial activity against Nonomuraea sp. ATCC 39727 selected after 0.5 ug/ml of A40926 exposure; method in brief: as §1
Nonomuraea [6] = assay: Microbicidal activity against Nonomuraea sp. ATCC 39727 at 5000 ug/ml after 24 hrs
Method in brief: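 MBC: sonicated mycelium was grown in SM flasks for three generations, then given increasing antibiotic concentrations for a further 24 h. It was washed with physiological saline, diluted and plated on antibiotic-free SM agar for about 15 days at 28°C to give the surviving fraction. Under 0.1% survival counted as bactericidal; mean of three experiments.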

Nonomuraea [7] = assay: Antimicrobial activity against Nonomuraea sp. ATCC 39727 selected after 0.25 ug/ml of teicoplanin exposure; method in brief: as §1

| SMILES | MIC (Nonomuraea [1]) | MIC (Nonomuraea [2]) | MIC [3] | MIC (Nonomuraea [4]) | MIC (Streptomyces coelicolor) | Activity (Streptomyces venezuelae) | MIC (Nonomuraea [5]) | Activity (Nonomuraea [6]) | MIC (Nonomuraea [7]) |
| --- | --- | --- | --- | --- | --- | --- | --- | --- | --- |
| CN[C@H](CC(C)C)C(=O)N[C@H]1C(=O)N[C@@H](CC(N)=O)C(=O)N[C@H]2C(=O)N[C@H]3C(=O)N[C@H](C(=O)N[C@H](C(=O)O)c4cc(O)cc(O)c4-c4cc3ccc4O)[C@H](O)c3ccc(c(Cl)c3)Oc3cc2cc(c3O[C@@H]2O[C@H](CO)[C@@H](O)[C@H](O)[C@H]2O[C@H]2C[C@](C)(N)[C@H](O)[C@H](C)O2)Oc2ccc(cc2Cl)[C@H]1O [VANCOMYCIN] | 20 µg/mL (≈ 13.8 µM) | 4 µg/mL (≈ 2.76 µM) | 90 µg/mL (≈ 62.1 µM) | 19.5 µg/mL (≈ 13.5 µM) | 100 µg/mL (≈ 69 µM) | inactive | 35 µg/mL (≈ 24.2 µM) | inactive | 27 µg/mL |
| NC[C@H]1O[C@H](O[C@H]2[C@H](O)[C@@H](O[C@H]3O[C@H](CO)[C@@H](O)[C@H](N)[C@H]3O)[C@H](N)C[C@@H]2N)[C@H](O)[C@@H](O)[C@@H]1O |  |  |  |  |  |  |  | Active |  |
